Source: ChEMBL document CHEMBL3588826, “Chimeric derivatives of functionalized amino acids and α-aminoamides: compounds with anticonvulsant activity in seizure models and inhibitory actions on central, peripheral, and cardiac isoforms of voltage-gated sodium channels” (Bioorg Med Chem, 2015)

Key:
Rattus norvegicus [1] = assay: Toxicity in po dosed Sprague-Dawley rat assessed as changes in body weight administered via gavage; type: organism-based; details: in vivo
Rattus norvegicus [2] = assay: Anticonvulsant activity in ip dosed rat assessed as decrease in partial complex or temporal lobe seizures by hippocampal kindeld seizure test; type: functional
Rattus norvegicus [3] = assay: Toxicity in po dosed Sprague-Dawley rat assessed as decrease in spleen weight administered via gavage; type: organism-based; details: in vivo
Summary of the method: (§1)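 Non-GLP 7-day repeated-dose study in female Sprague-Dawley rats given oral gavage at 20, 60 and 180 mg/kg/day. Endpoints were weight bearing, gait coordination, respiratory rate, relative organ weights, clinical chemistry and gross pathology, with NOAEL determined.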

Rattus norvegicus [4] = assay: Bioavailability in Sprague-Dawley rat at 5 mg/kg, iv and 20 mg/kg, po; type: ADME, organism-based; details: in vivo
Summary of the method: (§2)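 Pharmacokinetics in Sprague-Dawley rats given a single iv dose of 5 mg/kg or an oral dose of 20 mg/kg.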

[5] = biological target: Sodium channel protein type 9 subunit alpha (Homo sapiens) (UniProt Q15858); assay: Inhibition of human Nav1.7 expressed in HEK293 cells assessed as half-maximal voltage for steady state fast-inactivation at 10 uM by whole cell patch-clamp electrophysiology (reference value: -61.11 +/-3.02 mV); type: cell-based
[6] = biological target: T1, Sodium channel protein type 5 subunit alpha (Homo sapiens, UniProt Q14524); assay: Frequency-dependent inhibition of human Nav1.5 expressed in HEK293 cells assessed as current amplitude at 10 uM by whole cell patch-clamp electrophysiology; type: cell-based; details: hek293, 10 µM
Summary of the method: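 Stable HEK293 lines expressing hNav1.1, rNav1.3, hNav1.7 or hNav1.5 were recorded by whole-cell voltage clamp at room temperature, with 10 μM compound versus 0.1% DMSO. A 30-pulse train was applied, and the read-out was the fraction of current remaining at the last pulse normalized to the first. Nav1.5 used hyperpolarized protocols.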

CAD [7] = assay: Frequency-dependent inhibition of voltage-gated sodium channel in mouse CAD cells assessed as decrease in current amplitude at 10 uM by whole cell patch-clamp electrophysiology; type: cell-based
Summary of the method: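 CAD cells, whole-cell voltage clamp at room temperature, with compound at 1, 10 or 30 μM against 0.1% DMSO. Thirty identical test pulses were given at 10 Hz. Current was normalized as peak at pulse N over pulse 1, and the maximal decrement was read at the end of the train. One-way ANOVA with Dunnett's test; 4–10 cells per condition.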

Rattus norvegicus [8] = assay: Toxicity in po dosed Sprague-Dawley rat assessed as coordination in gait administered via gavage; type: organism-based; details: in vivo; summary of the method: as §1
CAD [9] = assay: Inhibition of voltage-gated sodium channel in mouse CAD cells assessed as half-maximal voltage for steady state fast-inactivation at 10 uM by whole cell patch-clamp electrophysiology (reference value: -69.1 +/-3.6 mV); type: cell-based
Summary of the method: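 CAD cells, whole-cell voltage clamp at room temperature. Prepulses from −120 to −10 mV in 10 mV steps for 500 ms, then a 0 mV, 20 ms test pulse. V1/2 from single-Boltzmann fits to individual cells, averaged (mean ± SEM). Compared with 0.1% DMSO by Student's t-test.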

Mus musculus [10] = assay: Anticonvulsant activity in ip dosed corneal kindled seizure mouse model measured after 0.25 hrs; type: functional
Rattus norvegicus [11] = assay: Anticonvulsant activity in po dosed albino Sprague-Dawley rat measured at 2 hrs by maximal electroshock seizure test; type: functional
Summary of the method: (§3)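 Screened under the NIH anticonvulsant program in male albino Carworth Farms No. 1 mice (ip) and male albino Sprague-Dawley rats (ip or oral). Protection tested by maximal electroshock or 6 Hz (32 mA) psychomotor stimulation.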

Mus musculus [12] = assay: Anticonvulsant activity in ip dosed albino Carworth Farms No. 1 mouse measured at 0.25 hrs by maximal electroshock seizure test; type: functional; details: Carworth Farms No. 1, ip; summary of the method: as §3
[13] = Behavioural toxicity in po dosed albino Sprague-Dawley rat measured at 1 hr; type: organism-based; details: in vivo
Rattus norvegicus [14] = assay: Anticonvulsant activity in ip dosed albino Sprague-Dawley rat measured at 2 hrs by maximal electroshock seizure test; type: functional
Summary of the method: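 Screened under the NIH Anticonvulsant Screening Program in male rodents, with mice and rats dosed ip and rats also dosed po. Maximal electroshock (MES) and 6 Hz (32 mA) psychomotor seizure tests were run.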

[15] = biological target: T1, Sodium channel protein type 5 subunit alpha; assay: Inhibition of human Nav1.5 expressed in HEK293 cells assessed as half-maximal voltage for steady state fast-inactivation at 10 uM by whole cell patch-clamp electrophysiology (reference value: -96.54 +/-1.64 mV); type: cell-based; details: hek293, 10 µM
[16] = biological target: Sodium channel protein type 3 subunit alpha (Rattus norvegicus) (UniProt P08104); assay: Inhibition of rat Nav1.3 expressed in HEK293 cells assessed as half-maximal voltage for steady state activation at 10 uM by whole cell patch-clamp electrophysiology (reference value: -29.62 +/-3.59 mV); type: cell-based
Rattus norvegicus [17] = assay: Toxicity in po dosed Sprague-Dawley rat assessed as decrease in thymus weight administered via gavage; type: organism-based; details: in vivo
Summary of the method: (§4)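 Non-GLP repeated-dose study: female Sprague-Dawley rats given compound by oral gavage once daily for 7 days at 20, 60 and 180 mg/kg/day. Endpoints included weight bearing, gait coordination, respiratory rate, relative organ weights (liver, spleen, thymus), clinical chemistry and gross pathology; NOAEL derived.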

Cytochrome P450 3A5 = Cytochrome P450 3A5 (Homo sapiens, UniProt P20815); assay: Inhibition of human CYP3A5 at 10 uM; type: ADME
Summary of the method: (§5)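 Test compound at 10 μM against a human CYP450 panel (CYP1A2, 2B6, 2C8, 2C9, 2C19, 2D6, 3A4/5). Direct inhibition was measured, and time-dependent inhibition was measured after a 30-min preincubation.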

[18] = Half life in Sprague-Dawley rat at 20 mg/kg, po; type: ADME, organism-based; details: in vivo; summary of the method: as §2
[19] = biological target: Sodium channel protein type 3 subunit alpha (Rattus norvegicus) (UniProt P08104); assay: Inhibition of rat Nav1.3 expressed in HEK293 cells assessed as half-maximal voltage for steady state fast-inactivation at 10 uM by whole cell patch-clamp electrophysiology (reference value: -65.44 +/-5.62 mV); type: cell-based
Cytochrome P450 3A4 = Cytochrome P450 3A4 (Homo sapiens, UniProt P08684); assay: Inhibition of human CYP3A4 at 10 uM; type: ADME; summary of the method: as §5
[20] = Protective index, ratio of TD50 for behavioural toxicity in po dosed albino Sprague-Dawley rat to ED50 for anticonvulsant activity in po dosed MES albino Sprague-Dawley rat model; type: organism-based; details: in vivo, read-out: Ratio TD50/ED50
Summary of the method: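 Male albino Sprague-Dawley rats were dosed ip or orally. Protective index = TD50/ED50, the ED50 taken from maximal electroshock by the same route.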

Cytochrome P450 2D6 = Cytochrome P450 2D6 (Homo sapiens, UniProt P10635); assay: Inhibition of human CYP2D6 at 10 uM; type: ADME; summary of the method: as §5
Rattus norvegicus [21] = assay: Ratio of NOAEL in Sprague-Dawley rat to ED50 for anticonvulsant activity in po dosed Sprague-Dawley rat by MES test
Summary of the method: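 Non-GLP 7-day repeated-dose study in female Sprague-Dawley rats, given by oral gavage at 20, 60 and 180 mg/kg/day. Endpoints: weight bearing, gait coordination, respiratory rate, relative organ weights, clinical chemistry and gross pathology, giving a NOAEL. The ratio divides the NOAEL by the oral MES ED50.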

[22] = biological target: Voltage-gated inwardly rectifying potassium channel KCNH2 (Homo sapiens, UniProt Q12809); assay: Binding affinity to human ERG at 30 uM by PatchExpress analysis
Rattus norvegicus [23] = assay: Toxicity in po dosed Sprague-Dawley rat assessed as increase in liver weight administered via gavage; type: organism-based; details: in vivo; summary of the method: as §4

T1 sequence (Q14524 whole entry): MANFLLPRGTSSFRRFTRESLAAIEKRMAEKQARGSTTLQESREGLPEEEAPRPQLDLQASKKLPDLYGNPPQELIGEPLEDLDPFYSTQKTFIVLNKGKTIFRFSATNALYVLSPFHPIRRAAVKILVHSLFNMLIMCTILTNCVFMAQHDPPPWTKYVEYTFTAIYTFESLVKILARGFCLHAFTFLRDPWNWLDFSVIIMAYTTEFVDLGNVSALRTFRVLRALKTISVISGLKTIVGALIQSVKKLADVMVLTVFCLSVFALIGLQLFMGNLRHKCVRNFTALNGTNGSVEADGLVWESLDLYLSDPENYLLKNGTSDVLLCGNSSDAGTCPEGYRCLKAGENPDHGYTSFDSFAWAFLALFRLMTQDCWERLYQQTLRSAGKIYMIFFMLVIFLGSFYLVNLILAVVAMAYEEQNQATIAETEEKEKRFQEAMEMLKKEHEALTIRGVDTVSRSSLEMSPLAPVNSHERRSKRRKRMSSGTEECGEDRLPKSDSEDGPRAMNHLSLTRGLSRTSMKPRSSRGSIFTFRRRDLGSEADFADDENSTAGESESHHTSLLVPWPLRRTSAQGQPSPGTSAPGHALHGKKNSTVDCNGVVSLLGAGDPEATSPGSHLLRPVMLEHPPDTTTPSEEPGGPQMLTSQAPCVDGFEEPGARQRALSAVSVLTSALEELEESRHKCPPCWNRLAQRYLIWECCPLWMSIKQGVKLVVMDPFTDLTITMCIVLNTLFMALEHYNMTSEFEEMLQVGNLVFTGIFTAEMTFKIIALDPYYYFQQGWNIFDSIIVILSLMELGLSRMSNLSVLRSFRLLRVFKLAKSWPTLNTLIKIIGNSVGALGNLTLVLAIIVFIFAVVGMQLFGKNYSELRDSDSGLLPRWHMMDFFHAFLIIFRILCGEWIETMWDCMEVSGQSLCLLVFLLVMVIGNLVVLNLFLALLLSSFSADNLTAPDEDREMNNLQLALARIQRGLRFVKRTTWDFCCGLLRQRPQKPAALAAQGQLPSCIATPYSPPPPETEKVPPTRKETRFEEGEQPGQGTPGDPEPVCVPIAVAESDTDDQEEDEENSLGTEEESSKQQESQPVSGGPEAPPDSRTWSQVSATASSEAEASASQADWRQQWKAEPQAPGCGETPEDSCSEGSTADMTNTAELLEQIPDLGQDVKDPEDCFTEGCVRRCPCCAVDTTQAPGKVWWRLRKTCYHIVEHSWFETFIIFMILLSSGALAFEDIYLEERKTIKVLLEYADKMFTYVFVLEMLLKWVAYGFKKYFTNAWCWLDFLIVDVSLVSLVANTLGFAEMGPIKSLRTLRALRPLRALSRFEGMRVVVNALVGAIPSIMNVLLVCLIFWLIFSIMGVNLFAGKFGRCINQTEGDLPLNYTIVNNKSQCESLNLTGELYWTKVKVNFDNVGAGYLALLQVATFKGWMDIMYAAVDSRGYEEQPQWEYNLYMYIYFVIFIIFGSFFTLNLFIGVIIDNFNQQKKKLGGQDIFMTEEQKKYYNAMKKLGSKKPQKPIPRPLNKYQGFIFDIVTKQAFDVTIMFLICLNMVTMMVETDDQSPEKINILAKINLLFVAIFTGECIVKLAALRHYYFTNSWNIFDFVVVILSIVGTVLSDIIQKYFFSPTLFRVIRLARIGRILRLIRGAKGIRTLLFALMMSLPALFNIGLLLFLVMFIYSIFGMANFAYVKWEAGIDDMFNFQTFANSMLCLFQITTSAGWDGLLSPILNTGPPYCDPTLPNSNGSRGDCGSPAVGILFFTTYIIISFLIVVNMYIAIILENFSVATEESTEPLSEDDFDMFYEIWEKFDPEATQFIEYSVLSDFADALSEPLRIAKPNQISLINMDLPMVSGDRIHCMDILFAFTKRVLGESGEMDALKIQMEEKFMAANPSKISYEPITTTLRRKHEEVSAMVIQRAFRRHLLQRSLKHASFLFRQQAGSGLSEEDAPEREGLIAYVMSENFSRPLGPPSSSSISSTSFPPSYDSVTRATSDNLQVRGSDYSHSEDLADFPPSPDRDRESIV
Chain of Sodium channel protein type 3 subunit alpha (Rattus norvegicus) (P08104 whole entry): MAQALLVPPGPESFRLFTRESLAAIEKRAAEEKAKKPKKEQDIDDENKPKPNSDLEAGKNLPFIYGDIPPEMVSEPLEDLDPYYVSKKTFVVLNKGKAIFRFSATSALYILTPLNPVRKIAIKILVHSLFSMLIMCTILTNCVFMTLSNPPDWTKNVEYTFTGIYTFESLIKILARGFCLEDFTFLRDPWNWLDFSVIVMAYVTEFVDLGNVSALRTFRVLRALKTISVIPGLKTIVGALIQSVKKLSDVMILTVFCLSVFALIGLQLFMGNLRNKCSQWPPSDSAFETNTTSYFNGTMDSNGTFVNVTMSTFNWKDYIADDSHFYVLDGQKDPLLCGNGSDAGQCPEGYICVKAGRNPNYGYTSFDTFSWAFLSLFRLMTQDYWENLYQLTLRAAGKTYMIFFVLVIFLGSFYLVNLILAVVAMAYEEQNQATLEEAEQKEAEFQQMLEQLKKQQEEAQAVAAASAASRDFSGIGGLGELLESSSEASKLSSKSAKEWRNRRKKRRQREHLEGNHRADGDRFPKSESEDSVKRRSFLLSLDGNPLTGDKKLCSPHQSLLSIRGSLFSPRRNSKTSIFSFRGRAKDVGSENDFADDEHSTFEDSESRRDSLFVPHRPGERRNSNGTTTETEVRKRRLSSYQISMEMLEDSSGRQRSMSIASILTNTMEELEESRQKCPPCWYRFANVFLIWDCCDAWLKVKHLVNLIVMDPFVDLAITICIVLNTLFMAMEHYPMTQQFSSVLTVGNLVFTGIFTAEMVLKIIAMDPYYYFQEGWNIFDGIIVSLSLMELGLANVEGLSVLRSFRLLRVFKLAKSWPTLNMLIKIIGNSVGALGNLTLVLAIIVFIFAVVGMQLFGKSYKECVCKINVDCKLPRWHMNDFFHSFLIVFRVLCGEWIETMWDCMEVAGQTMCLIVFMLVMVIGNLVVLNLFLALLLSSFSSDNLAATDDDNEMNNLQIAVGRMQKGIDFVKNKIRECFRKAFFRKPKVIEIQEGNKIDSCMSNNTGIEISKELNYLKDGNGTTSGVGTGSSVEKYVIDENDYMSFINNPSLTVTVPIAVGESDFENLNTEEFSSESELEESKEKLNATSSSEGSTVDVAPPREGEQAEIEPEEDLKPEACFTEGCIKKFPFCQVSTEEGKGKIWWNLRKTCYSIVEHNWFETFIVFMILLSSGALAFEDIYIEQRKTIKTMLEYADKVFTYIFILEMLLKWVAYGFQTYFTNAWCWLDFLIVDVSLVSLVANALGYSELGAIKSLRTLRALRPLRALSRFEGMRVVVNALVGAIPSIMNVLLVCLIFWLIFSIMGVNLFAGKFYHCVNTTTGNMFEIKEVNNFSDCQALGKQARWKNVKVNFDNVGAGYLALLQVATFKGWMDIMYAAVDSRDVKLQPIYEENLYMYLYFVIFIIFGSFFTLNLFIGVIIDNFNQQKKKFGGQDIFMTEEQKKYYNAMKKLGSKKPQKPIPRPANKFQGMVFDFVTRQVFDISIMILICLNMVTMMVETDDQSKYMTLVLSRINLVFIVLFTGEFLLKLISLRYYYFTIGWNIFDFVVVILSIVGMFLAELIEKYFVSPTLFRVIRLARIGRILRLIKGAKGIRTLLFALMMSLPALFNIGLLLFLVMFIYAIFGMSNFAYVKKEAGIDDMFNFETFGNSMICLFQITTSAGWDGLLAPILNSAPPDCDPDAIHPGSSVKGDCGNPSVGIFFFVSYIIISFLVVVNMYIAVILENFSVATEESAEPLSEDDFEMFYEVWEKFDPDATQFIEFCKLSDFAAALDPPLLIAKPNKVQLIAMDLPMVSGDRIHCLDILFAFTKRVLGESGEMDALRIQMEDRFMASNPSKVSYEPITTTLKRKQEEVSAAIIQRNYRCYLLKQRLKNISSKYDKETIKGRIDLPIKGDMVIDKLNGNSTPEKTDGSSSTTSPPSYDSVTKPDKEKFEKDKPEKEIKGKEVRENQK
Chain of Voltage-gated inwardly rectifying potassium channel KCNH2 (Q12809 whole entry): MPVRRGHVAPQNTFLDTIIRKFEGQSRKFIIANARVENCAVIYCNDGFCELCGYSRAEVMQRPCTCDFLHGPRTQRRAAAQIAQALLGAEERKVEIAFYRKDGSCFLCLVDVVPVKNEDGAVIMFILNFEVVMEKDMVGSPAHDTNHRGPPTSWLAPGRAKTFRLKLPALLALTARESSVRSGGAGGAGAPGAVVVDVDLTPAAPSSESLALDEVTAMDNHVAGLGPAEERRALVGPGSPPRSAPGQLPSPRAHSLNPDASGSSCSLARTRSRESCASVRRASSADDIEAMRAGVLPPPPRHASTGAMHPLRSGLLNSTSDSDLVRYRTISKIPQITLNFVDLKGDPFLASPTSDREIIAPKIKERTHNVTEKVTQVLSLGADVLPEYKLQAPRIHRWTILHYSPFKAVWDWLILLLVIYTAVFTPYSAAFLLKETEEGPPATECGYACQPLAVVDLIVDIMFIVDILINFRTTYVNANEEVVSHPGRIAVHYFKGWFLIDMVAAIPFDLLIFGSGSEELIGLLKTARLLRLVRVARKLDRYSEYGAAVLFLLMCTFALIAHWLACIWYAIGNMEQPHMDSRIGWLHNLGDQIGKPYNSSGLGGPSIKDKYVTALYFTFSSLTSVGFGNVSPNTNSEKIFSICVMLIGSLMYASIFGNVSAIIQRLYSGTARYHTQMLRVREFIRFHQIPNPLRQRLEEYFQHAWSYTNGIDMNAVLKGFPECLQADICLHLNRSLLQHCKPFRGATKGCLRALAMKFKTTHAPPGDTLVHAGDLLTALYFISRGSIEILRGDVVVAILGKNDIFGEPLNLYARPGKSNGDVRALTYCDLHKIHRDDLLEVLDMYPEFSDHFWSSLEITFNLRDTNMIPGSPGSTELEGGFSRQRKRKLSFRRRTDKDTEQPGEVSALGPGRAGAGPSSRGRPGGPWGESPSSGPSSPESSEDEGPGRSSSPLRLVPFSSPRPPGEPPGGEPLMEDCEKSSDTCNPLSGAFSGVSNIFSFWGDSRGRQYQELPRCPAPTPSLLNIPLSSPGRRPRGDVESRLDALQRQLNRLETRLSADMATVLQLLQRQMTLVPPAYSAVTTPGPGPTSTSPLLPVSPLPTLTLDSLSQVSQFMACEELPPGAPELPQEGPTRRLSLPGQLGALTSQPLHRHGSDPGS

COC[C@@H](NC(C)=O)C(=O)NCc1ccc(Oc2cccc(OC(F)(F)F)c2)cc1
Activity (Rattus norvegicus [1]): Toxic | ED50 (Rattus norvegicus [2]): 22 mg/kg | Activity (Rattus norvegicus [3]): Toxic | F (Rattus norvegicus [4]): 92% | V1/2 [5]: -81.3 mV | inhibition (INH) [6]: Not Active | inhibition (CAD [7]): 39% | Activity (Rattus norvegicus [8]): Toxic | V1/2 (CAD [9]): -84.6 mV | ED50 (Mus musculus [10]): 41 mg/kg | ED50 (Rattus norvegicus [11]): 8.3 mg/kg | ED50 (Mus musculus [12]): 6.5 mg/kg | TD50 at 1 h [13]: 240 mg/kg | ED50 (Rattus norvegicus [14]): 5.7 mg/kg | V1/2 [15]: -95.36 mV | V1/2 [16]: -32.5 mV | Activity (Rattus norvegicus [17]): Toxic | inhibition (INH) (Cytochrome P450 3A5): Not Active | half-life [18]: 4.63 h | V1/2 [19]: -72.8 mV | inhibition (INH) (Cytochrome P450 3A4): Not Active | selectivity ratio [20]: 29 | inhibition (INH) (Cytochrome P450 2D6): Not Active | Ratio (Rattus norvegicus [21]): 10 | Activity [22]: Not Active | Activity (Rattus norvegicus [23]): Toxic
